Measured values from publication PMC3902791 (Molecular imaging and biology : MIB : the official …, 2012).
Entries after “also recorded” stand apart in the source; their conditions may differ.

What was measured:
rhesus macaques [1] = test: Hematology and blood chemistry before and after PET imaging; type: in vivo
[2] = type: in vivo, rhesus macaques
Outline: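 Six rhesus macaques (3 female, 3 male), fasted overnight, under isoflurane anaesthesia, received test compound i.v. at 165.4 ± 28.5 MBq (21.8±5.9 MBq/kg) in 5 mL over 2 min. Venous samples (0.5 mL) were taken from the second saphenous cannula at 10, 20, 40, 60, 90 s and 2–180 min. Radioactivity in whole blood and plasma was gamma-counted and expressed as %ID/mL.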

[3] = Radio-HPLC analysis of radiolabeled metabolites in blood plasma and urine; type: in vivo, rhesus macaques
Outline: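 Plasma was ultrafiltered, then run on radio-HPLC (Supelcogel C-610H column, 20 mM phosphoric acid, 0.5 mL/min, UV plus radioactivity detection). Peaks were identified with cold fluorocitrate and fluoride standards, and fractions were taken from peak areas. Urine was collected by Foley catheter, which was clamped until after the second whole-body scan. It was collected at 120–150 min, gamma-counted and analysed by the same HPLC.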

[4] = Dynamic and whole-body PET imaging of pharmacokinetics and biodistribution; type: in vivo, rhesus macaques
Outline: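 ECAT HR+ scanner; 10-min transmission scan, then i.v. radiotracer (165.4 ± 28.5 MBq). Lower thorax to upper abdomen was imaged dynamically for 0–30 min in 2D mode, 29 frames (20×15 s, 5×1 min, 4×5 min). Three whole-body static scans followed at 40, 100 and 170 min (3-min transmission, 5-min emission, 4–5 beds). OSEM reconstruction with attenuation, scatter, random and dead-time correction. 3D VOIs gave organ %ID/g time–activity curves.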

[5] = Stability of radiochemical purity of the product; type: physicochemical; conditions: after completion of the synthesis
Outline: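 Final product was in 0.9% saline adjusted to pH 6–8 and sterile-filtered. Radiochemical purity was followed after end of synthesis by HPLC: Supelcogel C-610H column (30 cm × 7.8 mm), 20 mM aqueous phosphoric acid, 0.5 mL/min, UV and radioactivity detection.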

rhesus macaques [6] = test: ECG monitoring for acute toxicity during PET imaging; type: in vivo
Outline: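 Animals were anaesthetised (atropine 0.04 mg/kg i.m.; telazole or ketamine i.m.; isoflurane 1.0–3.0% in oxygen), intubated, mechanically ventilated and kept at 37±0.8°C. ECG, blood pressure, pulse oximetry and respiration rate were monitored throughout the imaging study after i.v. radiotracer.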

Structure (SMILES): O=C(O)C[18F] [^18F-FACE, ^18F-fluoroacetate]
- ALP (rhesus macaques [1]; After 1–3 months): 134.0±58.2 IU/L
- ALT (rhesus macaques [1]; After 1–3 months): 30.5±8.5 IU/L
- AST (rhesus macaques [1]; After 1–3 months): 28.7±3.4 IU/L
- Albumin (rhesus macaques [1]; After 1–3 months): 3.4 ± 0.8 g/dL
- BUN (rhesus macaques [1]; After 1–3 months): 17.9 ± 4.9 mg/dL
- Hb (rhesus macaques [1]; After 1–3 months): 13.4 ± 0.4 g/dL
- Hct (rhesus macaques [1]; After 1–3 months): 42.4±2.0 %
- Plt (rhesus macaques [1]; After 1–3 months): 303.0±118.8 ×10^6/mL
- RBC (rhesus macaques [1]; After 1–3 months): 5.7±0.1 ×10^6/mL
- Total bilirubin (rhesus macaques [1]; After 1–3 months): 0.2 ± 0.1 mg/dL
- Total protein (rhesus macaques [1]; After 1–3 months): 6.1 ± 0.9 g/dL
- WBC (rhesus macaques [1]; After 1–3 months): 4.8±0.5 ×10^3/mL
- ALP (rhesus macaques [1]; After imaging): 169.4±61.3 IU/L
- ALT (rhesus macaques [1]; After imaging): 34.2±12.2 IU/L
- AST (rhesus macaques [1]; After imaging): 29.0±5.6 IU/L
- Albumin (rhesus macaques [1]; After imaging): 3.9 ± 0.8 g/dL
- BUN (rhesus macaques [1]; After imaging): 17.9 ± 4.6 mg/dL
- Hb (rhesus macaques [1]; After imaging): 13.1 ± 1.2 g/dL
- Hct (rhesus macaques [1]; After imaging): 41.4±2.5 %
- Plt (rhesus macaques [1]; After imaging): 328.1±54.2 ×10^6/mL
- RBC (rhesus macaques [1]; After imaging): 5.7±0.6 ×10^6/mL
- Total bilirubin (rhesus macaques [1]; After imaging): 0.3 ± 0.1 mg/dL
- Total protein (rhesus macaques [1]; After imaging): 7.0 ± 0.5 g/dL
- WBC (rhesus macaques [1]; After imaging): 6.8± 1.1 ×10^3/mL
- changes in CBC, blood chemistry, liver enzymes, renal function (rhesus macaques [1]; before vs after 3 h and 1–3 months): no statistically significant changes; also recorded: no significant changes in CBC, liver enzymes, or renal function
- blood clearance half-time, fast phase ([2]; i.v., bi-exponential, fast phase between 3 and 18 min): 4 min
- blood clearance half-time, slow phase ([2]; i.v., bi-exponential, slow phase until 180 min): 250 min
- partition of radioactivity in the blood: plasma ([2]; stable throughout the study): 70%
- partition of radioactivity in the blood: red blood cells ([2]; stable throughout the study): 30%
- ^18F-fluorocitrate anabolite ([3]; 3-h study): not detectable
- fraction of total radioactivity in urine as ^18F-FACE ([3]; urine collected at 120–150 min): 72.4%
- fraction of total radioactivity in urine as ^18F-fluoride ([3]; urine collected at 120–150 min): 27.6%
- accumulation in the myocardium ([4]; PET): Some accumulation
- accumulation or retention in the brain ([4]; PET): No significant accumulation or retention
- uptake of radioactivity (free ^18F-fluoride) in bones / skeletal structures ([4]; PET, over 2 to 3 h post-injection): insignificant; also recorded: limited
- radioactivity concentration in liver ([4]; at 5 min): 0.040 % ID/g
- level of radioactivity in the blood ([4]; within 5 min after i.v. injection): 0.040±0.02 % ID/g
- time the product maintained its radiochemical purity [5]: more than 8 h
- changes in ECG (cardiac rhythm, electrical activity) (rhesus macaques [6]; administration to 180 min post-injection): None of the animals injected with ^18F-FACE demonstrated any significant changes in cardiac rhythm or electrical activity patterns; also recorded: no significant changes to the ECG
- ECG PR (rhesus macaques [6]; time 1 min): 0.11 ± 0.01 s
- ECG QRS (rhesus macaques [6]; time 1 min): 0.05 ± 0.01 s
- ECG QT (rhesus macaques [6]; time 1 min): 0.35 ± 0.04 s
- ECG ST (rhesus macaques [6]; time 1 min): 0.80 ± 0.45 s
- ECG p (rhesus macaques [6]; time 1 min): 0.04 ± 0.01 s
- Heart rate (rhesus macaques [6]; time 1 min): 88±8 per minute
- ECG PR (rhesus macaques [6]; time 2 min): 0.11 ± 0.01 s
- ECG QRS (rhesus macaques [6]; time 2 min): 0.04 ± 0.00 s
- ECG QT (rhesus macaques [6]; time 2 min): 0.34 ± 0.05 s
- ECG ST (rhesus macaques [6]; time 2 min): 1.00 ± 0.50 s
- ECG p (rhesus macaques [6]; time 2 min): 0.04 ± 0.00 s
- Heart rate (rhesus macaques [6]; time 2 min): 88±8 per minute
- ECG PR (rhesus macaques [6]; time 5 min): 0.11 ± 0.02 s
- ECG QRS (rhesus macaques [6]; time 5 min): 0.04 ± 0.01 s
- ECG QT (rhesus macaques [6]; time 5 min): 0.35 ± 0.04 s
- ECG ST (rhesus macaques [6]; time 5 min): 0.95 ± 0.51 s
- ECG p (rhesus macaques [6]; time 5 min): 0.04 ± 0.01 s
- Heart rate (rhesus macaques [6]; time 5 min): 88±7 per minute
- ECG PR (rhesus macaques [6]; time 16 min): 0.10 ± 0.01 s
- ECG QRS (rhesus macaques [6]; time 16 min): 0.04 ± 0.00 s
- ECG QT (rhesus macaques [6]; time 16 min): 0.34 ± 0.04 s
- ECG ST (rhesus macaques [6]; time 16 min): 0.80 ± 0.41 s
- ECG p (rhesus macaques [6]; time 16 min): 0.05 ± 0.01 s
- Heart rate (rhesus macaques [6]; time 16 min): 87±6 per minute
- ECG PR (rhesus macaques [6]; time 32 min): 0.11 ± 0.01 s
- ECG QRS (rhesus macaques [6]; time 32 min): 0.04 ± 0.00 s
- ECG QT (rhesus macaques [6]; time 32 min): 0.34 ± 0.03 s
- ECG ST (rhesus macaques [6]; time 32 min): 0.60 ± 0.38 s
- ECG p (rhesus macaques [6]; time 32 min): 0.05 ± 0.01 s
- Heart rate (rhesus macaques [6]; time 32 min): 89±7 per minute
- ECG PR (rhesus macaques [6]; time 60 min): 0.11 ± 0.01 s
- ECG QRS (rhesus macaques [6]; time 60 min): 0.04 ± 0.01 s
- ECG QT (rhesus macaques [6]; time 60 min): 0.34 ± 0.04 s
- ECG ST (rhesus macaques [6]; time 60 min): 0.70 ± 0.54 s
- ECG p (rhesus macaques [6]; time 60 min): 0.04 ± 0.00 s
- Heart rate (rhesus macaques [6]; time 60 min): 89±7 per minute
- ECG PR (rhesus macaques [6]; time 90 min): 0.11 ± 0.01 s
- ECG QRS (rhesus macaques [6]; time 90 min): 0.04 ± 0.00 s
- ECG QT (rhesus macaques [6]; time 90 min): 0.34 ± 0.03 s
- ECG ST (rhesus macaques [6]; time 90 min): 0.70 ± 0.54 s
- ECG p (rhesus macaques [6]; time 90 min): 0.04 ± 0.01 s
- Heart rate (rhesus macaques [6]; time 90 min): 87±5 per minute
- ECG PR (rhesus macaques [6]; time 120 min): 0.11 ± 0.01 s
- ECG QRS (rhesus macaques [6]; time 120 min): 0.05 ± 0.01 s
- ECG QT (rhesus macaques [6]; time 120 min): 0.33 ± 0.03 s
- ECG ST (rhesus macaques [6]; time 120 min): 0.60 ± 0.38 s
- ECG p (rhesus macaques [6]; time 120 min): 0.04 ± 0.01 s
- Heart rate (rhesus macaques [6]; time 120 min): 88±3 per minute
- ECG PR (rhesus macaques [6]; time 180 min): 0.10 ± 0.01 s
- ECG QRS (rhesus macaques [6]; time 180 min): 0.04 ± 0.00 s
- ECG QT (rhesus macaques [6]; time 180 min): 0.34 ± 0.03 s
- ECG ST (rhesus macaques [6]; time 180 min): 0.85 ± 0.63 s
- ECG p (rhesus macaques [6]; time 180 min): 0.04 ± 0.01 s
- Heart rate (rhesus macaques [6]; time 180 min): 93±8 per minute
